pIC50: −log10 of the molar value.
system: K562; assay: In vitro cytotoxicity tested against human chronic leukemia K562 cells; format: functional, cell-based
Outline: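 Human K562 chronic myeloid leukaemia cells, kept in log-phase suspension in RPMI 1640 with 10% horse serum at 37 °C, 5% CO2. Seeded at 600 cells/well and given continuous drug exposure for 5 days. Growth was read by MTT absorbance at 540 and 640 nm. Inhibition of growth was plotted against concentration, in triplicate at each concentration.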

In order of falling pIC50:
1. CC1=C(N2CC2)C(=O)C(C)=C(N2CC2)C1=O  8.74
2. O=C1C=C(N2CC2)C(=O)C(N2CC2)=C1N1CC1 [TRIAZIQUONE]  8.54
3. O=C1C=C(N2CC2)C(=O)C(c2ccccc2)=C1N1CC1  8.51
4. Cc1ccc(C2=C(N3CC3)C(=O)C=C(N3CC3)C2=O)cc1  8.32
5. O=C1C=C(N2CC2)C(=O)C(Cl)=C1N1CC1  8.28
6. O=C1C(N2CC2)=C(N2CC2)C(=O)C(N2CC2)=C1N1CC1  8.24
7. O=C1C=C(N2CC2)C(=O)C(Br)=C1N1CC1  8.14
8. O=C1C=C(N2CC2)C(=O)C=C1N1CC1  8.08
9. O=C1C(F)=C(N2CC2)C(=O)C(F)=C1N1CC1  8.00
10. O=C1C=C(N2CC2)C(=O)C(I)=C1N1CC1  7.90
11. O=C1C(F)=C(N2CC2)C(=O)C(N2CC2)=C1F  7.41
12. O=C1C(Br)=C(N2CC2)C(=O)C(Br)=C1N1CC1  7.38
13. O=C1C(Cl)=C(N2CC2)C(=O)C(Cl)=C1N1CC1  7.34
14. O=C1C(I)=C(N2CC2)C(=O)C(I)=C1N1CC1  7.30
15. CCOC(=O)NC1=C(N2CC2)C(=O)C(NC(=O)OCC)=C(N2CC2)C1=O [DIAZIQUONE]  7.20
16. O=C1C(c2ccccc2)=C(N2CC2)C(=O)C(c2ccccc2)=C1N1CC1  7.17
17. CC1=C(N2CC2)C(=O)C(Cl)=C(N2CC2)C1=O  7.12
18. OCC/N=C1C(O)=C(N2CC2)/C(=N\CCO)C(O)=C/1N1CC1  6.80
19. O=C1C=C(N2CC2)C(=O)C(c2ccc(Oc3ccccc3)cc2)=C1N1CC1  6.77
20. CC1=CC(=O)C(N2CC2)=CC1=O  6.67
21. CC1=C(C)C(=O)C(N2CC2)=CC1=O  6.62
22. CC1=CC(=O)C(N2CC2)=C(C)C1=O  6.32
